Measurements: ChEMBL document CHEMBL4619794, “2-Aminooxazole as a Novel Privileged Scaffold in Antitubercular Medicinal Chemistry” (ACS Med Chem Lett, 2020)
Converted amounts (≈) assume the structure as drawn.

Assays:
[1] = Kinetic solubility of compound in water incubated for 4 hrs by HPLC-MS/MS analysis; type: physicochemical; conditions: read-out: Kinetic_solubility
[2] = Kinetic solubility of compound in PBS at pH 7.4 incubated for 4 hrs by HPLC-MS/MS analysis; type: physicochemical; conditions: read-out: Kinetic_solubility
[3] = tested on: Mycobacterium tuberculosis; assay: Antimycobacterial activity against Mycobacterium tuberculosis H37Rv ATCC 27294 assessed as reduction in bacterial growth incubated for […] by alamar blue assay; type: functional
[4] = Glutathione reactivity of compound assessed as GSH adduct formation incubated for 24 hrs by HPLC-MS analysis; type: physicochemical; parameters: concentration or dose not given beside the values
Procedure, shortened: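 Compounds incubated 24 h with GSH in 1:100 molar excess, then analysed by HPLC–MS/MS in full-scan mode. Both the singly charged [M + H]+ and doubly charged [M + 2H]2+ conjugate ions were monitored. Percentage conjugate = (sum of both conjugate ion peak areas)/(parent [M + H]+ peak area).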

[5] = Metabolic stability in human liver microsomes assessed as half life at 1 uM measured upto 60 mins by HPLC-MS/MS analysis; type: ADME, Microsome
Procedure, shortened: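 Half-life of the compound in human liver microsomes, expressed in minutes. Reported as mean ± SD, n = 3.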

[6] = Metabolic stability in human liver microsomes assessed as intrinsic clearance at 1 uM measured upto 60 mins by HPLC-MS/MS analysis; type: ADME, Microsome; conditions: read-out: CLH
Procedure, shortened: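 Intrinsic clearance derived from the microsomal in vitro half-life as (0.693/t1/2) × (mL incubation/mg microsomes) × (45 mg microsomes/g liver) × (20 g liver/kg body weight). Expressed in mL min–1 kg–1.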

[7] = tested on: Mycobacterium tuberculosis; assay: Antimycobacterial activity against Mycobacterium tuberculosis assessed as reduction in bacterial growth by microdilution method; type: functional
Vero = assay: Cytotoxicity against African green monkey Vero cells; type: cell-based; conditions: chlorocebus sabaeus
[8] = tested on: Mycobacterium tuberculosis; assay: Antimycobacterial activity against Mycobacterium tuberculosis assessed as reduction in bacterial growth incubated for 21 days by REMA assay; type: functional; conditions: 504 h

SMILES | solubility kinetic at 4 h [1] [µM] | solubility kinetic at 4 h [2] [µM] | MIC [3] [µM] | Activity [4] [%] | half-life at 1 µM [5] [min] | CLint scaled at 1 µM [6] [mL/min/kg] | MIC [7] [µM] | Activity (Vero) | MIC [8] [µM]
COc1ccc(-c2csc(Nc3ccc(C)cc3)n2)cc1 | 20 (≈ 5.93 µg/mL) | 1.2 (≈ 0.356 µg/mL) | 13 (≈ 3.85 µg/mL) | 13.9 | 14.5 | 42.9 | – | – | –
Cc1ccc(Nc2nc(-c3cc(C(F)(F)F)ccc3F)cs2)cc1 | 24 (≈ 8.46 µg/mL) | 7.5 (≈ 2.64 µg/mL) | 27.5 (≈ 9.69 µg/mL) | 10.4 | 22.4 | 27.9 | – | – | –
CCOC(=O)c1cc(-c2csc(Nc3ccc(C)cc3)n2)on1 | 54.9 (≈ 18.1 µg/mL) | 27.7 (≈ 9.12 µg/mL) | – | 3.7 | 3.3 | 189 | 1.5 (≈ 0.494 µg/mL) | – | –
Cc1ccc(Nc2nc(-c3cc(C(=O)Nc4ccccn4)no3)cs2)cc1 | 2.9 (≈ 1.09 µg/mL) | 2.4 (≈ 0.906 µg/mL) | – | 7.1 | 16.1 | 38.8 | 0.16 (≈ 0.0604 µg/mL) | – | –
Cc1ccc(Nc2nc(-c3cc(C(F)(F)F)ccc3F)co2)cc1 | 5.2 (≈ 1.75 µg/mL) | 5.9 (≈ 1.98 µg/mL) | 12.3 (≈ 4.14 µg/mL) | 14.2 | 22.6 | 27.6 | – | – | –
COc1ccc(-c2coc(Nc3ccc(C)cc3)n2)cc1 | 0.7 (≈ 0.196 µg/mL) | 1.1 (≈ 0.308 µg/mL) | > 100 | 14.2 | 20.9 | 29.9 | – | – | –
CCOC(=O)c1cc(-c2coc(Nc3ccc(C)cc3)n2)on1 | 9.1 (≈ 2.85 µg/mL) | 6.8 (≈ 2.13 µg/mL) | 2.3 (≈ 0.721 µg/mL) | 15.8 | 2.7 | 226 | – | Non-Toxic | –
Cc1ccc(Nc2nc(-c3cc(C(=O)Nc4ccccn4)no3)co2)cc1 | 24 (≈ 8.67 µg/mL) | 9.3 (≈ 3.36 µg/mL) | – | 2.1 | 15 | 41.5 | – | Non-Toxic | 6.9 (≈ 2.49 µg/mL)
